In brackets after ≈: the same amount, converted by molar mass.
Key:
Type in all cases: functional
Conditions in all cases: time 5 day
[1] = system: Mycobacterium tuberculosis; experiment: Antitubercular activity against rifampicin resistant Mycobacterium tuberculosis HN878 harboring RpoBH455D mutant assessed as bacterial growth inhibition measured after 5 days by serial dilution method
How it was run: (§1)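 Strains grown in Middlebrook 7H9 with OADC supplement and 0.05% w/v Tween 80. Compounds tested as 10-point 2-fold serial dilutions. Growth read as OD590 after 5 days in 7H9-OADC-Tw. Levenberg-Marquardt curve fitting gave MIC90, the concentration inhibiting growth by 90% relative to controls. Run in triplicate.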

[2] = system: Mycobacterium tuberculosis; experiment: Antitubercular activity against rifampicin resistant Mycobacterium tuberculosis ATCC 35838 harboring RpoBS531L mutant assessed as bacterial growth inhibition measured after 5 days by serial dilution method; how it was run: as §1
[3] = system: Mycobacterium tuberculosis H37Rv; experiment: Antitubercular activity against rifampicin resistant Mycobacterium tuberculosis H37Rv harboring RpoBS522L mutant assessed as bacterial growth inhibition measured after 5 days by serial dilution method; how it was run: as §1

Row | Compound | MIC90 [1] | MIC90 [2] | MIC90 [3]
1 | CO[C@H]1/C=C/O[C@@]2(C)Oc3c(C)c(O)c4c(O)c(c(CN5CCN(CCO)CC5)c(O)c4c3C2=O)NC(=O)/C(C)=C\C=C\[C@H](C)[C@H](O)[C@@H](C)[C@@H](O)[C@@H](C)[C@H](OC(C)=O)[C@@H]1C | >20 µM | >20 µM | 4.7 µM (≈ 3.95 µg/mL)
2 | CO[C@H]1/C=C/O[C@@]2(C)Oc3c(C)c(O)c4c(O)c(c(CNCc5ccc(S(C)(=O)=O)cc5)c(O)c4c3C2=O)NC(=O)/C(C)=C\C=C\[C@H](C)[C@H](O)[C@@H](C)[C@@H](O)[C@@H](C)[C@H](OC(C)=O)[C@@H]1C | >20 µM | >20 µM | 3.2 µM (≈ 2.86 µg/mL)
3 | CO[C@H]1/C=C/O[C@@]2(C)Oc3c(C)c(O)c4c(O)c(c(CNCc5ccncc5)c(O)c4c3C2=O)NC(=O)/C(C)=C\C=C\[C@H](C)[C@H](O)[C@@H](C)[C@@H](O)[C@@H](C)[C@H](OC(C)=O)[C@@H]1C | >20 µM | >20 µM | 6.7 µM (≈ 5.48 µg/mL)
4 | CO[C@H]1/C=C/O[C@@]2(C)Oc3c(C)c(O)c4c(O)c(c(CNCc5ccccc5)c(O)c4c3C2=O)NC(=O)/C(C)=C\C=C\[C@H](C)[C@H](O)[C@@H](C)[C@@H](O)[C@@H](C)[C@H](OC(C)=O)[C@@H]1C | 9.9 µM (≈ 8.09 µg/mL) | >20 µM | 12 µM (≈ 9.8 µg/mL)
5 | CO[C@H]1/C=C/O[C@@]2(C)Oc3c(C)c(O)c4c(O)c(c(CNCc5cccs5)c(O)c4c3C2=O)NC(=O)/C(C)=C\C=C\[C@H](C)[C@H](O)[C@@H](C)[C@@H](O)[C@@H](C)[C@H](OC(C)=O)[C@@H]1C | 14 µM (≈ 11.5 µg/mL) | >20 µM | 8 µM (≈ 6.58 µg/mL)
6 | CO[C@H]1/C=C/O[C@@]2(C)Oc3c(C)c(O)c4c(O)c(c(CNCc5ccco5)c(O)c4c3C2=O)NC(=O)/C(C)=C\C=C\[C@H](C)[C@H](O)[C@@H](C)[C@@H](O)[C@@H](C)[C@H](OC(C)=O)[C@@H]1C | 16 µM (≈ 12.9 µg/mL) | >20 µM | >20 µM
7 | COC(=O)c1ccc(CNCc2c3c(O)c4c(O)c(C)c5c(c4c2O)C(=O)[C@@](C)(O/C=C/[C@H](OC)[C@@H](C)[C@@H](OC(C)=O)[C@H](C)[C@H](O)[C@H](C)[C@@H](O)[C@@H](C)/C=C/C=C(/C)C(=O)N3)O5)cc1 | >20 µM | >20 µM | 7.7 µM (≈ 6.74 µg/mL)
8 | CO[C@H]1/C=C/O[C@@]2(C)Oc3c(C)c(O)c4c(O)c(c(CNCCc5c[nH]c6ccccc56)c(O)c4c3C2=O)NC(=O)/C(C)=C\C=C\[C@H](C)[C@H](O)[C@@H](C)[C@@H](O)[C@@H](C)[C@H](OC(C)=O)[C@@H]1C | >20 µM | >20 µM | 3.1 µM (≈ 2.7 µg/mL)
9 | CO[C@H]1/C=C/O[C@@]2(C)Oc3c(C)c(O)c4c(O)c(c(CNCCc5ccc(O)cc5)c(O)c4c3C2=O)NC(=O)/C(C)=C\C=C\[C@H](C)[C@H](O)[C@@H](C)[C@@H](O)[C@@H](C)[C@H](OC(C)=O)[C@@H]1C | >20 µM | >20 µM | 5.8 µM (≈ 4.91 µg/mL)
10 | NNC(=O)c1ccncc1 [ISONIAZID] | 0.62 µM (≈ 0.085 µg/mL) | 0.55 µM (≈ 0.0754 µg/mL) | 0.29 µM (≈ 0.0398 µg/mL)
11 | CO[C@H]1/C=C/O[C@@]2(C)Oc3c(C)c(O)c4c(O)c(c(/C=N/N5CCN(C)CC5)c(O)c4c3C2=O)NC(=O)/C(C)=C\C=C\[C@H](C)[C@H](O)[C@@H](C)[C@@H](O)[C@@H](C)[C@H](OC(C)=O)[C@@H]1C [RIFAMPIN] | >8 µM | >8 µM | >8 µM

Reference: ChEMBL document CHEMBL5055637, “Novel C-3-(N-alkyl-aryl)-aminomethyl rifamycin SV derivatives exhibit activity against rifampicin-resistant Mycobacterium tuberculosis RpoBS522L strain and display a different binding mode at the RNAP β-subunit site compared to rifampicin” (2021)
